According to ChEMBL document CHEMBL2401645, “Bivalent ligands that target μ opioid (MOP) and cannabinoid1 (CB1) receptors are potent analgesics devoid of tolerance” (2013):
Calls of active or inactive are those of the source. The rule behind the calls is not given here.

Key:
[1] = test system: Mus musculus; assay: Antinociceptive activity in ICR-CD1 mouse at 250 pmol administered intrathecally by radiant heat tail flick test; assay type: functional
[2] = target: Cannabinoid receptor 1/Mu-type opioid receptor (Homo sapiens) (UniProt P21554+P35372); assay: Induction of human MOPR/CB1receptor internalization transiently expressed in HEK293 cells at 1 uM after 30 mins by immunofluorescence assay; assay type: cell-based
Procedure, shortened: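 HEK-293 cells were transiently transfected with human MOP and CB1 cDNA (16 μg per 2 million cells) and seeded into chamber slides 24 h later. After a further 24 h, cells were exposed to ligand (1 μM) for 30 min. They were then fixed in 4% paraformaldehyde and incubated overnight at 4°C with MOP- and CB1-selective primary antibodies. Fluorescent secondaries (red MOP, green CB1) were applied, and receptor location was imaged by confocal microscopy.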

[3] = test system: Mus musculus; assay: Antinociceptive activity in ICR-CD1 mouse at 2500 pmol administered intrathecally by radiant heat tail flick test; assay type: functional
[4] = test system: Mus musculus; assay: Antinociceptive activity in ICR-CD1 mouse at 250 pmol, icv by radiant heat tail flick test; assay type: functional
[5] = test system: Mus musculus; assay: Antinociceptive activity in ICR-CD1 mouse at 2500 pmol, icv by radiant heat tail flick test; assay type: functional
[6] = test system: Mus musculus; assay: Reduction in tolerance acquisition in ICR-CD1 mouse assessed as compound antinociception effect at 125 to 2500 pmol, icv administered on day 1 and repeated on day 2 measured on day 2 by radiant heat tail flick test; assay type: functional; design: scale not given: the % may be the effect or the level left
Procedure, shortened: (§1)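 Tolerance test in male ICR-CD1 mice given i.c.v. The highest dose of the day-1 dose-response curve is given on day 1 and repeated 24 h later in the same mice. Radiant-heat tail-flick %MPE is recorded each day, and mice with no significant day-to-day difference are classed as not tolerant.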

[7] = test system: Mus musculus; assay: Reduction in tolerance acquisition in ICR-CD1 mouse assessed as compound antinociception effect at 125 to 2500 pmol, icv administered on day 1 and repeated on day 2 measured on day 1 by radiant heat tail flick test; assay type: functional; design: scale not given: the % may be the effect or the level left; procedure, shortened: as §1
[8] = test system: Mus musculus; assay: Antinociceptive activity against icv dosed ICR-CD1 mouse by radiant heat tail flick test; assay type: functional
Procedure, shortened: (§2)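 Male ICR-CD1 mice (17–25 g), single i.c.v. or i.t. injection; tail-flick latency to radiant heat. Antinociception as %MPE = (Test − Control)/(10 − Control) × 100. Dose-response curves from at least three groups of 8–10 mice, each mouse used once; ED50 with 95% C.I. in pmol/mouse.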

[9] = test system: Mus musculus; assay: Reduction in tolerance acquisition in ICR-CD1 mouse assessed as compound antinociception effect at 125 to 2500 pmol intrathecally administered on day 1 and repeated on day 2 measured on day 2 by radiant heat tail flick test; assay type: functional; design: scale not given: the % may be the effect or the level left
[10] = test system: Mus musculus; assay: Ratio of ED50 for antinociception activity in icv dosed ICR-CD1 mouse to ED50 for antinociception activity in intrathecally dosed ICR-CD1 mouse by radiant heat tail flick test; assay type: functional
Procedure, shortened: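 ED50 values (pmol/mouse) come from radiant-heat tail-flick dose-response curves in male ICR-CD1 mice after i.c.v. or i.t. injection, with %MPE read-out and at least three groups of 8–10 mice per curve. The ratio is i.c.v. ED50 divided by i.t. ED50.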

[11] = test system: Mus musculus; assay: Reduction in tolerance acquisition in ICR-CD1 mouse assessed as compound antinociception effect at 125 to 2500 pmol intrathecally administered on day 1 and repeated on day 2 measured on day 1 by radiant heat tail flick test; assay type: functional; design: scale not given: the % may be the effect or the level left
[12] = test system: Mus musculus; assay: Antinociceptive activity against intrathecally dosed ICR-CD1 mouse by radiant heat tail flick test; assay type: functional; procedure, shortened: as §2
[13] = test system: Mus musculus; assay: Reduction in tolerance acquisition in ICR-CD1 mouse assessed as compound antinociception effect at 125 to 2500 pmol, icv administered on day 1 measured after 24 hrs by radiant heat tail flick test; assay type: functional; design: scale not given: the % may be the effect or the level left
[14] = test system: Mus musculus; assay: Reduction in tolerance acquisition in ICR-CD1 mouse assessed as compound antinociception effect at 125 to 2500 pmol, icv administered on day 1 and repeated after 48 hrs measured on day 3 by radiant heat tail flick test; assay type: functional; design: scale not given: the % may be the effect or the level left

CNC(=O)COCC(=O)NCCCCNC(=O)COCC(=O)N1CCC(NC(=O)c2nn(-c3ccc(Cl)cc3Cl)c(-c3ccc(Cl)cc3)c2C)CC1 was tested, and the Activity [1] was 20%, the Activity [2] was “inactive” and the Activity [3] was 20%. It also gave an Activity [4] of 20% and an Activity [5] of 20%.

For Cc1c(C(=O)NC2CCN(C(=O)COCC(=O)NCCNC(=O)COCC(=O)N[C@H]3CC[C@@]4(O)[C@H]5Cc6ccc(O)c7c6[C@@]4(CCN5C)[C@H]3O7)CC2)nn(-c2ccc(Cl)cc2Cl)c1-c1ccc(Cl)cc1, the Activity [6] was 66.99%, the Activity [7] was 83.47% and the Activity [2] was “Active”. For the same compound, the ED50 [8] was 55 pmol, the Activity [9] was 72.5% and the “Ratio ED50” value [10] was 1.31. The Activity [11] was 98.33% and the ED50 [12] was 42 pmol.

With Cc1c(C(=O)NC2CCN(C(=O)N[C@H]3CC[C@@]4(O)[C@H]5Cc6ccc(O)c7c6[C@@]4(CCN5C)[C@H]3O7)CC2)nn(-c2ccc(Cl)cc2Cl)c1-c1ccc(Cl)cc1 the Activity [6] was 33.85%, the Activity [7] was 64.27% and the ED50 [8] was 1219 pmol. For the same compound, the Activity [9] was 66.01%, the “Ratio ED50” value [10] was 2.18 and the Activity [11] was 73.55%. For the same compound, the ED50 [12] was 559 pmol.

In the case of CNC(=O)COCC(=O)NCCCCCNC(=O)COCC(=O)N[C@H]1CC[C@@]2(O)[C@H]3Cc4ccc(O)c5c4[C@@]2(CCN3C)[C@H]1O5, the Activity [6] is reported as 24.14%, the Activity [7] is reported as 82.15% and the Activity [2] is reported as “Active”. The ED50 [8] was 108 pmol, the Activity [9] was 39.54% and the “Ratio ED50” value [10] was 1.01. It also gave an Activity [11] of 75.98% and an ED50 [12] of 106 pmol.

With Cc1c(C(=O)NN2CCCCC2)nn(-c2ccc(Cl)cc2Cl)c1-c1ccc(Cl)cc1 the Activity [3] was “inactive” and the Activity [5] was “inactive”.

Cc1c(C(=O)NC2CCN(C(=O)COCC(=O)NCCCCCCNC(=O)COCC(=O)N[C@H]3CC[C@@]4(O)[C@H]5Cc6ccc(O)c7c6[C@@]4(CCN5C)[C@H]3O7)CC2)nn(-c2ccc(Cl)cc2Cl)c1-c1ccc(Cl)cc1 was tested, and the Activity [6] was 86.33%, the Activity [7] was 95.43% and the Activity [2] was “Active”. The ED50 [8] was 189 pmol, the Activity [9] was 79.58% and the “Ratio ED50” value [10] was 9.86. For the same compound, the Activity [11] was 78.51% and the ED50 [12] was 19 pmol.

In the case of Cc1c(C(=O)NC2CCN(C(=O)COCC(=O)N[C@H]3CC[C@@]4(O)[C@H]5Cc6ccc(O)c7c6[C@@]4(CCN5C)[C@H]3O7)CC2)nn(-c2ccc(Cl)cc2Cl)c1-c1ccc(Cl)cc1, the Activity [6] is reported as 63.7%, the Activity [7] is reported as 77.72% and the Activity [2] is reported as “Active”. The ED50 [8] was 523 pmol, the Activity [9] was 73.41% and the “Ratio ED50” value [10] was 19.48. The Activity [11] was 81.72% and the ED50 [12] was 27 pmol.

For Cc1c(C(=O)NC2CCN(C(=O)COCC(=O)NCCCCCCCNC(=O)COCC(=O)N[C@H]3CC[C@@]4(O)[C@H]5Cc6ccc(O)c7c6[C@@]4(CCN5C)[C@H]3O7)CC2)nn(-c2ccc(Cl)cc2Cl)c1-c1ccc(Cl)cc1, the Activity [7] was 89.75%, the Activity [2] was “inactive” and the Activity [13] was 47%. The ED50 [8] was 9 pmol, the Activity [9] was 87.91% and the “Ratio ED50” value [10] was 1.8. The Activity [11] was 92.2%, the ED50 [12] was 5 pmol and the Activity [14] was 72.81%.
